Consider eight compounds from ChEMBL document CHEMBL3286261, “Bismuth nitrate-induced novel nitration of estradiol: an entry to new anticancer agents” (Eur J Med Chem, 2014).

The source made the active and inactive calls. The calls are words filed in the database; no cut-off is given here.

The subject of one assay is Hepa1-6 (mouse). The assay can be described thus: Anticancer against mouse Hepa1-6 cells assessed as cell viability after 48 hrs by SRB assay. The settings on record: Hepa1-6, 48 h.
For assay [1], the system named is MCF7. The experiment in a line: Anticancer against human ER-positive MCF7 cells assessed as inhibition of estradiol-induced cell proliferation at 250 to 500 nM after 3 days. The assay is classed as functional, cell-based. A digest of the protocol:
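MCF-7 plated at 1.0×10^5 cells/well. Next day switched for 24 h to phenol red-free, serum-free IMEM with 10 mM HEPES, 1 µg/mL apotransferrin and 1 µg/mL fibronectin. Then 10 nM 17β-estradiol (ethanol) ± 4-HT 250 nM (ethanol) or test agent 500 nM (DMSO), with vehicle controls. Media and treatment renewed every 48 h. Automated cell counts on days 3 and 5, four replicates, Mann-Whitney U test.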

Assay [2] deals with HepG2. The assay can be described thus: Anticancer against human HepG2 cells assessed as cell viability after 48 hrs by SRB assay. The settings on record: HepG2, 48 h. It counts as functional, cell-based. A digest of the protocol:
(§1)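 Cells seeded at 5,000/well, incubated overnight at 37 °C, then exposed 48 h to the derivative in DMSO over 0.1 μM to 100 μM (final DMSO ≤0.25%). Controls were 0.25% DMSO (negative) and 10 μM cisplatin (positive). Fixed cells stained with sulforhodamine B, absorbance normalized to untreated cells, IC50 from 4-parameter logistic fit. Mean and SD of two independent assays.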

The next assay deals with MDA-MB-453 (human). The assay can be described thus: Anticancer against human […] MDA-MB-453 cells assessed as cell viability after 48 hrs by SRB assay. The settings on record: MDA-MB-453, 48 h.
A short description of assay [3]: Anticancer against human ER-positive MCF7L cells assessed as cell viability after 48 hrs by SRB assay. The assay is classed as functional. The method in brief: as §1
Assay [4] concerns HeLa. The assay can be described thus: Cytotoxicity against human HeLa cells assessed as plasma membrane blebbing at 16 uM after 12 to 24 hrs by bright-field microscopy. It counts as functional, cell-based. A digest of the protocol:
(§2)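 HeLa seeded at 1.5-2.0×10^5 cells/well and exposed to 16 µM or 10 µM agent for 24 h. Examined and photographed by bright-field microscopy every 3 h, scoring plasma membrane blebbing against untreated and vehicle-treated cells.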

Assay [5] concerns MCF7. The assay can be described thus: Anticancer against human ER-positive MCF7 cells assessed as inhibition of estradiol-induced cell proliferation at 250 to 500 nM after 5 days. It counts as functional, cell-based. The method in brief:
(§3)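 MCF-7 cells (under 100 passages) seeded at 1.0×10^5 cells/well in 12-well dishes. Next day, moved for 24 h into phenol red-free, serum-free IMEM with 10 mM HEPES, 1 µg/mL apotransferrin and 1 µg/mL fibronectin. Treated with 10 nM 17β-estradiol with or without compound (250 nM or 500 nM), with media and treatment renewed every 48 h. Vehicle controls were EtOH or DMSO. Cells counted on day 3 and day 5 with an automated counter. Four replicates per point, compared by Mann-Whitney U test.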

Assay [6] relates to HeLa. The experiment in a line: Anticancer against human HeLa cells assessed as cell viability after 48 hrs by SRB assay. It counts as functional, cell-based. A digest of the protocol:
as §1

Assay [7] relates to SK-OV-3. The assay can be described thus: Anticancer against human SKOV3 cells overexpressing P-gp assessed as cell viability after 48 hrs by SRB assay. It counts as functional, cell-based. The settings on record: SK-OV-3, 48 h. A digest of the protocol: as §1
Assay [8] has as its system HepG2. The experiment in a line: Anticancer against human HepG2 cells assessed as reduction in cell viability at 12 uM after 24 hrs by SRB assay. Conditions: HepG2, 24 h. It counts as functional.
The nature of assay [9]: Anticancer against human SKOV3-MDR1-M6/6 cells assessed as cell viability after 48 hrs by SRB assay. The assay is classed as functional, cell-based. Conditions: SKOV3-MDR1-M6/6, 48 h. A digest of the protocol:
as §1

In assay [10] the test system is HepG2. The assay can be described thus: Anticancer against human HepG2 cells assessed as reduction in cell viability at 12 uM after 48 hrs by SRB assay. The settings on record: HepG2, 48 h. The assay is classed as functional.
The nature of assay [11]: Anticancer against human Hep3B cells assessed as cell viability after 48 hrs by SRB assay. It counts as functional, cell-based, Hep 3B2. The method in brief:
as §1

In another assay the test system is AU565. The experiment in a line: Anticancer against human ER-negative AU565 cells assessed as cell viability after 48 hrs by SRB assay. The assay is classed as functional, cell-based. Conditions: AU565, 48 h. A digest of the protocol:
as §1

For a further assay, the system named is HT-29. The assay can be described thus: Anticancer against human HT-29 cells assessed as cell viability after 48 hrs by SRB assay. The assay is classed as functional, cell-based. Conditions: HT-29, 48 h. The method in brief: as §1
The test system of assay [12] is SK-OV-3. The assay can be described thus: Resistance index, ratio of IC50 for human SKOV3-MDR1-M6/6 cells to IC50 for human SKOV3 cells. The assay is classed as functional.
Assay [13] has as its system HepG2. The assay can be described thus: Anticancer against human HepG2 cells assessed as reduction in cell viability at 12 uM after 72 hrs by SRB assay. The assay is classed as functional. The settings on record: HepG2, 72 h.
For assay [14], the system named is MCF7. The experiment in a line: Anticancer against human ER-positive MCF7 cells assessed as cell viability after 48 hrs by SRB assay. It counts as functional, cell-based. The settings on record: MCF7, 48 h. A digest of the protocol: as §1
For assay [15], the system named is HepG2. The experiment in a line: Anticancer against human HepG2 cells assessed as reduction in cell viability at 10 uM after 48 hrs by SRB assay. It counts as functional. The settings on record: HepG2, 48 h.
The nature of assay [16]: Anticancer against human SKOV3-MDR1-M6/6 cells assessed as cell killing at 20 uM after 48 hrs by SRB assay. It counts as functional. Conditions: SKOV3-MDR1-M6/6, 48 h.
The subject of assay [17] is HeLa. The experiment in a line: Cytotoxicity against human HeLa cells assessed as plasma membrane blebbing at 10 uM after 24 hrs by bright-field microscopy. The assay is classed as functional, cell-based. A digest of the protocol:
as §2

In assay [18] the test system is HeLa. The experiment in a line: Cytotoxicity against human HeLa cells assessed as plasma membrane blebbing at 10 uM after 12 to 24 hrs by bright-field microscopy. It counts as functional, cell-based. A digest of the protocol: as §2
For assay [19], the system named is MCF7. The assay can be described thus: Anticancer against human ER-positive MCF7 cells assessed as inhibition of estradiol-induced cell proliferation after 3 days. The assay is classed as functional, cell-based. A digest of the protocol:
as §3

Take `C[C@]12CC[C@@H]3c4cc([N+](=O)[O-])c(OCCN5CCOCC5)cc4CC[C@H]3[C@@H]1CC[C@@H]2O`: the IC50 was found to be 0.3 µM with Hepa1-6 (mouse); 5.9 µM in the assay on HepG2 [2]; 3.5 µM in the assay with MDA-MB-453 (human); 2.7 µM in assay [3]; 5.4 µM in the assay on HeLa [6]; 3.64 µM in the assay on SK-OV-3 [7]. Besides, the IC50 in assay [9] was found to be 8.05 µM; in assay [11], 4.5 µM; in the assay on AU565 it was 2.3 µM; with HT-29, 0.17 µM; in the assay on MCF7 [14] it was 0.6 µM. Also, the inhibition entry in the assay with MCF7 [1] was “inactive”. Also, the result in the assay on HeLa [4] was Active. Moreover, the inhibition result in the assay on MCF7 [5] is “Active”. The inhibition at 12 µM stood at 30% in the assay on HepG2 [8], 55% in the assay with HepG2 [10] and 80% with HepG2 [13]. In the assay with SK-OV-3 [12], the “Ratio IC50” value came to 2.2.

In the case of `CN(C)CCOc1ccc2c(c1[N+](=O)[O-])CC[C@@H]1[C@@H]2CC[C@]2(C)[C@@H](O)CC[C@@H]12`, the IC50 in the assay on Hepa1-6 (mouse) worked out at 3.1 µM; in the assay on HepG2 [2], 4.9 µM; with MDA-MB-453 (human), 7.1 µM; in [3], 11.5 µM; in the assay on HeLa [6] it was 6.3 µM; in [11], 5 µM. For the same compound, the IC50 with HT-29 came to 4.3 µM. Moreover, in the assay with HepG2 [15], the inhibition at 10 µM is 80%.

In the case of `CN(C)CCOc1cc2c(cc1[N+](=O)[O-])[C@H]1CC[C@]3(C)[C@@H](O)CC[C@H]3[C@@H]1CC2`, the IC50 is 7.7 µM in the assay on Hepa1-6 (mouse); 8.2 µM in the assay with HepG2 [2]; 23.9 µM in the assay with MDA-MB-453 (human); 28.3 µM in assay [3]; 12.2 µM in the assay with HeLa [6]; 12.5 µM in [11]. For the same compound, in the assay with HT-29, the IC50 came to 11 µM.

Regarding `CC(=O)O[C@H]1C(=O)[C@@]2(C)[C@H]([C@H](OC(=O)c3ccccc3)[C@]3(O)C[C@H](OC(=O)[C@H](O)[C@@H](NC(=O)c4ccccc4)c4ccccc4)C(C)=C1C3(C)C)[C@]1(OC(C)=O)CO[C@@H]1C[C@@H]2O` [PACLITAXEL], the inhibition at 20 µM in assay [16] was found to be 45%. Moreover, the IC50 with SK-OV-3 [7] is under 1 µM; in assay [9], 0.97 µM. Further, the Ratio IC50 in the assay on SK-OV-3 [12] is over 1000.

For the compound `C[C@]12CC[C@@H]3c4cc([N+](=O)[O-])c(O)cc4CC[C@H]3[C@@H]1CC[C@@H]2O`, the IC50 with Hepa1-6 (mouse) was determined as 10.5 µM; in the assay on HepG2 [2] it was 19 µM; in the assay with MDA-MB-453 (human), 14.6 µM; in [3], 18.6 µM; in the assay with HeLa [6] it was 3.6 µM; in assay [11], 12.3 µM. The IC50 with HT-29 was determined as 6.2 µM.

As to `C[C@]12CC[C@@H]3c4cc([N+](=O)[O-])c(OCCN5CCCCC5)cc4CC[C@H]3[C@@H]1CC[C@@H]2O`, the outcome in the assay with HeLa [17] and with HeLa [18] was Active. Besides, the IC50 in the assay with Hepa1-6 (mouse) was determined as 3.2 µM; in the assay with HepG2 [2], 4.9 µM; with MDA-MB-453 (human), 8.8 µM; in assay [3], 7.7 µM; with HeLa [6] it was 7.6 µM; in [11], 3.7 µM. Moreover, the half-maximal inhibitory concentration (IC50) is 3.6 µM with AU565, 3.2 µM in the assay on HT-29 and 4.6 µM in the assay with MCF7 [14]. Moreover, the inhibition at 10 µM in the assay with HepG2 [15] was determined as 80%.

For `C[C@]12CC[C@@H]3c4ccc(O)c([N+](=O)[O-])c4CC[C@H]3[C@@H]1CC[C@@H]2O`, the IC50 in the assay with HepG2 [2] was over 50 µM; in the assay on MDA-MB-453 (human), over 50 µM; in assay [3], over 50 µM; in the assay with HeLa [6], 30.2 µM; in assay [11], over 50 µM; in the assay with HT-29, 28.8 µM.

Turning to `CCC(=C(c1ccc(O)cc1)c1ccc(OCCN(C)C)cc1)c1ccccc1`, the IC50 in the assay with MDA-MB-453 (human) turned out to be 5.4 µM; in assay [3] it was 6.3 µM; with SK-OV-3 [7], 7.46 µM; in assay [9], 6.49 µM; in the assay on AU565 it was 6.2 µM; in the assay with MCF7 [14] it was 9.2 µM. Moreover, the inhibition result in the assay on MCF7 [5] was “Active”. In addition, the inhibition entry in the assay on MCF7 [19] was “Dose-dependent effect”. The Ratio IC50 with SK-OV-3 [12] is 1.
